# Test system: Mus musculus
# Assay: Activity tested to antagonise cyclic GMP after administration of isoniazid in mouse brain
# Assay type: functional
# Details: not given
row,SMILES,ED50 [mg/kg]
1,COc1cccc(N2C(=O)/C(=C\N(C)C)c3ccccc32)c1,< 10
2,CN(C)/C=C1\C(=O)N(c2cc(Cl)ccc2Cl)c2ccccc21,~10
3,COc1ccc(N2C(=O)/C(=C\N(C)C)c3ccccc32)cc1OC,< 10
4,C/C(=C1/C(=O)N(c2cccc(Cl)c2)c2ccccc21)N(C)C,1

# Molecular target: GABA-A receptor; anion channel (Rattus norvegicus) (UniProt O09028+P15431+P18506+P18508+P19969+P20236+P23574+P23576+P28471+P28473+P30191+P62813+P63079+P63138+Q91ZM7+Q9ES14)
# Assay: Antagonism of mercaptopropionic acid (MPA) induced convulsions in mouse
# Assay type: functional, organism-based
# Details: not given
row,SMILES,ED50 [mg/kg]
1,Oc1c(C2=NCCCCC2)c2ccccc2n1-c1cccc(Cl)c1,> 100
2,CN(C)/C(=C1\C(=O)N(c2cccc(Cl)c2)c2ccccc21)c1ccccc1,> 100
3,CCC/N=C/c1c(O)n(-c2cccc(Cl)c2)c2ccccc12,> 56
4,C/C(=C1/C(=O)N(c2cccc(C)c2)c2ccccc21)N(C)C,17.8
5,CCc1cccc(N2C(=O)/C(=C\N(C)C)c3ccccc32)c1,14.1
6,CN1CCC/C1=C1/C(=O)N(c2cccc(C#N)c2)c2ccccc21,> 100
7,COc1cccc(N2C(=O)/C(=C\N(C)C)c3ccccc32)c1,27.9
8,O=C1/C(=C2/CCCN2Cc2ccccc2)c2ccccc2N1c1cccc(Cl)c1,> 100
9,CN(C)/C=C1\C(=O)N(c2cc(Cl)ccc2Cl)c2ccccc21,> 100
10,CN(C)/C=C1\C(=O)N(c2cccc([N+](=O)[O-])c2)c2ccccc21,> 100
11,COc1ccc(N2C(=O)/C(=C(/C)N(C)C)c3ccccc32)cc1F,> 100
12,CN(C)/C=C1\C(=O)N(c2ccc(Cl)cc2)c2ccccc21,> 100
13,O=C1/C(=C\N2CCCCC2)c2ccccc2N1c1cccc(Cl)c1,> 56
14,COc1ccc(-n2c(O)c(C3=NCCC3)c3ccccc32)cc1F,56
15,Cc1ccccc1N1C(=O)/C(=C\N(C)C)c2ccccc21,18
16,C/C(=C1/C(=O)N(c2ccccc2)c2cc(Cl)ccc21)N1CCCC1,> 56
17,CN(C)/C=C1\C(=O)N(c2cccc(Cl)c2)c2c(Cl)cccc21,> 100
18,COc1ccc(N2C(=O)/C(=C(/C)N(C)C)c3ccccc32)cc1,> 100
19,CN(C)/C=C1\C(=O)N(c2cccc(C(F)(F)F)c2)c2ccccc21,22.2
20,COc1ccc(N2C(=O)/C(=C\N(C)C)c3ccccc32)cc1,48.2
21,COc1ccc2c(c1)/C(=C/N(C)C)C(=O)N2c1cccc(Cl)c1,> 100
22,CCO/C=C1\C(=O)N(c2cccc(Cl)c2)c2ccccc21,> 100
23,CN(C)/C=C1\C(=O)N(c2ccccc2)c2cc(Cl)ccc21,> 100
24,N=Cc1c(O)n(-c2cccc(Cl)c2)c2ccccc12,22.1
25,CN(C)/C=C1\C(=O)N(c2cccc(C(=O)N(C)C)c2)c2ccccc21,> 100

row,SMILES,ED50 [mg/kg]
1,O=C1/C(=C2/CCCN2Cc2ccc(Cl)cc2)c2ccccc2N1c1cccc(Cl)c1,> 100
2,O=C1/C(=C2/CCCN2c2ccccc2)c2ccccc2N1c1cccc(Cl)c1,> 100
3,CN(C)/C=C1\C(=O)N(c2cccc(Cl)c2)c2ccc(Cl)cc21,> 100
4,Oc1c(/C=N/Cc2ccccc2)c2ccccc2n1-c1cccc(Cl)c1,> 100
5,CN(C)/C=C1\C(=O)N(c2cccc(O)c2)c2ccccc21,> 100
6,CN1CCC/C1=C1/C(=O)N(c2cccc(Cl)c2)c2cc(Cl)ccc21,> 100
7,CCN(/C=C1\C(=O)N(c2cccc(Cl)c2)c2ccccc21)CC,18
8,COc1ccc(N2C(=O)/C(=C\N(C)C)c3ccccc32)cc1F,6.6
9,CN(/C=C1\C(=O)N(c2cccc(Cl)c2)c2ccccc21)c1ccccc1,> 100
10,COc1ccc(N2C(=O)/C(=C\N(C)C)c3ccccc32)cc1OC,> 100
11,CN(C)C(=O)c1cccc(N2C(=O)/C(=C3/CCCN3C)c3ccccc32)c1,> 100
12,Cc1cccc(N2C(=O)/C(=C\N(C)C)c3ccccc32)c1,14.1
13,N=C(c1c(O)n(-c2cccc(Cl)c2)c2ccccc12)C(F)(F)F,> 56
14,CN1CCC/C1=C1/C(=O)N(c2ccccc2)c2cccc(Cl)c21,> 100
15,CC(=N)c1c(O)n(-c2ccccc2)c2cc(Cl)ccc12,> 56
16,CN1CCCC/C1=C1/C(=O)N(c2cccc(Cl)c2)c2ccccc21,> 100
17,Cc1ccc(N2C(=O)/C(=C\N(C)C)c3ccccc32)cc1,56
18,CCN1CCC/C1=C1/C(=O)N(c2cccc(Cl)c2)c2ccccc21,> 100
19,CN(C)/C=C1\C(=O)N(c2cccc(Cl)c2)c2cc(Cl)ccc21,> 100
20,CN1CCC/C1=C1/C(=O)N(c2ccc(Cl)cc2)c2ccccc21,> 56
21,CN(C)/C=C1\C(=O)N(c2cccc(C=O)c2)c2ccccc21,> 100
22,COc1ccc(N2C(=O)/C(=C3/CCCN3C)c3ccccc32)cc1F,5.6
23,COc1c(C)cc(N2C(=O)/C(=C\N(C)C)c3ccccc32)cc1Cl,15.3
24,O=C1/C(=C\N2CCOCC2)c2ccccc2N1c1cccc(Cl)c1,> 100
25,Oc1c(C2=NCCCCC2)c2ccccc2n1-c1ccccc1,> 100

row,SMILES,ED50 [mg/kg]
1,CN(C)/C=C1\C(=O)N(c2cccc(-c3ccccc3)c2)c2ccccc21,> 100
2,O=C1/C(=C\N2CCCC2)c2ccccc2N1c1cccc(Cl)c1,> 100
3,CCOc1cccc(N2C(=O)/C(=C\N(C)C)c3ccccc32)c1,27.9
4,C/C(=C1/C(=O)N(c2cccc(Cl)c2)c2ccccc21)N(C)C,13.3
5,CN(C)/C=C1\C(=O)N(c2cccc(C#N)c2)c2ccccc21,> 100
6,CN(C)/C=C1\C(=O)N(c2cc(Cl)cc(Cl)c2)c2ccccc21,> 100
7,CN(C)/C=C1\C(=O)N(c2cccc(F)c2)c2ccccc21,39.9
8,CN(C)/C=C1\C(=O)N(c2ccc(N(C)C)cc2)c2ccccc21,> 100
9,CN(/C=C1\C(=O)N(c2cccc(Cl)c2)c2ccccc21)Cc1ccccc1,> 100
10,CN(C)/C=C1\C(=O)N(c2ccccc2)c2ccccc21,> 100
11,CCCN(/C=C1\C(=O)N(c2cccc(Cl)c2)c2ccccc21)CCC,> 100
12,C/C(=C1/C(=O)N(c2ccccc2)c2cc(Cl)ccc21)N(C)C,35.9
13,CN1CCC/C1=C1/C(=O)N(c2ccccc2)c2cc(Cl)ccc21,> 100
14,CSc1ccc(N2C(=O)/C(=C\N(C)C)c3ccccc32)cc1,56
15,CN1CCC/C1=C1/C(=O)N(c2ccccc2)c2ccccc21,> 100
16,CN(C)/C=C1\C(=O)N(c2cccc(Br)c2)c2ccccc21,> 100
17,CC(=N)c1c(O)n(-c2cccc(Cl)c2)c2ccccc12,> 100
18,COc1ccc(N2C(=O)/C(=C\N(C)C)c3ccccc32)cc1C,9.1
19,C/N=C\c1c(O)n(-c2cccc(Cl)c2)c2ccccc12,> 100
20,COc1ccc(Cl)cc1N1C(=O)/C(=C\N(C)C)c2ccccc21,> 100
21,COc1ccc(N2C(=O)/C(=C\N(C)C)c3ccccc32)cc1Cl,7.2
22,O=C1/C(=C\n2ccnc2)c2ccccc2N1c1cccc(Cl)c1,> 100
23,CN(C)/C=C1\C(=O)N(c2cccc(Cl)c2)c2cccc(Cl)c21,> 100
24,COc1ccc(N2C(=O)/C(=C(/C)N(C)C)c3ccccc32)cc1Cl,2.8

# Test system: P23576
# Assay: Administered at a dose 320 umol/kg intraperitoneally before [3H]Flunitrazepam ([3H]-FNP) in mouse brain expressed as percent of control
# Assay type: functional, tissue-based
# Details: not given
# Method in brief: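 Mice in groups of five received test compound or vehicle ip 1 h before 200 μCi/kg [3H]FNP iv and were killed 20 min later. Brains were homogenized in 40 volumes of ice-cold 50 mM Tris-HCl pH 7.7. Triplicate 1.0-mL samples were filtered on glass fiber, washed with cold buffer and counted. Bound FNP is given as % of vehicle-treated mice.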
# Chain of P23576 (P23576 whole entry): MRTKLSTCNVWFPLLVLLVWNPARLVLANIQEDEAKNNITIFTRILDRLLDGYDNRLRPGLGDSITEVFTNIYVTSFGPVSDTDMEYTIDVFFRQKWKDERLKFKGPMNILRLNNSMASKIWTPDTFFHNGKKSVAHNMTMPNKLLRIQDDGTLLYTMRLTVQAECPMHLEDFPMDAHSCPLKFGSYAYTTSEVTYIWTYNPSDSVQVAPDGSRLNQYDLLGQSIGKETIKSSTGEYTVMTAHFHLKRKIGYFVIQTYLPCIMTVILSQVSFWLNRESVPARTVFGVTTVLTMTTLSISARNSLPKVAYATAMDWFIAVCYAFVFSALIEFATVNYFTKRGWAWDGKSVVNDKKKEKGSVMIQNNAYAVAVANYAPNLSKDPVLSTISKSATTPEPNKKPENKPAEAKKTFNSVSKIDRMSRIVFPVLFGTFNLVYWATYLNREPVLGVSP
row,SMILES,Control [%]
1,Oc1c(C2=NCCCCC2)c2ccccc2n1-c1cccc(Cl)c1,138
2,CN1CCC/C1=C1/C(=O)N(c2cccc(C#N)c2)c2ccccc21,121
3,O=C1/C(=C2/CCCN2Cc2ccccc2)c2ccccc2N1c1cccc(Cl)c1,149
4,O=C1/C(=C2/CCCN2Cc2ccc(Cl)cc2)c2ccccc2N1c1cccc(Cl)c1,131
5,O=C1/C(=C2/CCCN2c2ccccc2)c2ccccc2N1c1cccc(Cl)c1,125
6,CN1CCC/C1=C1/C(=O)N(c2cccc(Cl)c2)c2cc(Cl)ccc21,189
7,CN(C)C(=O)c1cccc(N2C(=O)/C(=C3/CCCN3C)c3ccccc32)c1,164
8,CN1CCC/C1=C1/C(=O)N(c2ccccc2)c2cccc(Cl)c21,190
9,CN1CCCC/C1=C1/C(=O)N(c2cccc(Cl)c2)c2ccccc21,135
10,CCN1CCC/C1=C1/C(=O)N(c2cccc(Cl)c2)c2ccccc21,164
11,CN1CCC/C1=C1/C(=O)N(c2ccc(Cl)cc2)c2ccccc21,127
12,COc1ccc(N2C(=O)/C(=C3/CCCN3C)c3ccccc32)cc1F,225
13,CN(/C=C1\C(=O)N(c2cccc(Cl)c2)c2ccccc21)Cc1ccccc1,135
14,CN1CCC/C1=C1/C(=O)N(c2ccccc2)c2cc(Cl)ccc21,158
15,CN1CCC/C1=C1/C(=O)N(c2ccccc2)c2ccccc21,143
16,O=C1/C(=C\n2ccnc2)c2ccccc2N1c1cccc(Cl)c1,139

# Test system: not listed separately
# Assay: Ability to displace [3H]flunitrazepam ([3H]-FNP) binding to mouse brain after intraperitoneal administration at a dose 320 umol/kg
# Assay type: functional, organism-based
# Details: at 320 µmol/kg
# Method in brief: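 Mice in groups of five got test agent or vehicle ip 1 h before iv [3H]FNP at 200 μCi/kg, then were killed 20 min later by cervical dislocation. Brains were frozen and homogenized in 40 volumes of ice-cold 50 mM Tris-HCl pH 7.7. Triplicate samples were filtered on glass fiber, washed with cold buffer and counted. Bound label is expressed as % of vehicle-treated mice.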
row,SMILES,[3H]flunitrazepam binding [%]
1,COc1cccc(N2C(=O)/C(=C\N(C)C)c3ccccc32)c1,217
2,CN(C)/C=C1\C(=O)N(c2cc(Cl)ccc2Cl)c2ccccc21,147
3,CN(C)/C=C1\C(=O)N(c2cccc([N+](=O)[O-])c2)c2ccccc21,171
4,COc1ccc(N2C(=O)/C(=C(/C)N(C)C)c3ccccc32)cc1F,157
5,O=C1/C(=C\N2CCCCC2)c2ccccc2N1c1cccc(Cl)c1,131
6,C/C(=C1/C(=O)N(c2ccccc2)c2cc(Cl)ccc21)N1CCCC1,213
7,CN(C)/C=C1\C(=O)N(c2cccc(Cl)c2)c2c(Cl)cccc21,169
8,CN(C)/C=C1\C(=O)N(c2cccc(C(F)(F)F)c2)c2ccccc21,131
9,COc1ccc(N2C(=O)/C(=C\N(C)C)c3ccccc32)cc1,153
10,N=Cc1c(O)n(-c2cccc(Cl)c2)c2ccccc12,134
11,COc1ccc(N2C(=O)/C(=C\N(C)C)c3ccccc32)cc1F,194
12,CN(/C=C1\C(=O)N(c2cccc(Cl)c2)c2ccccc21)c1ccccc1,133
13,COc1ccc(N2C(=O)/C(=C\N(C)C)c3ccccc32)cc1OC,138
14,Cc1cccc(N2C(=O)/C(=C\N(C)C)c3ccccc32)c1,184
15,O=C1/C(=C\N2CCOCC2)c2ccccc2N1c1cccc(Cl)c1,121
16,CN(C)/C=C1\C(=O)N(c2cccc(C#N)c2)c2ccccc21,192
17,CN(C)/C=C1\C(=O)N(c2cc(Cl)cc(Cl)c2)c2ccccc21,153
18,CC(=N)c1c(O)n(-c2cccc(Cl)c2)c2ccccc12,103
19,C/N=C\c1c(O)n(-c2cccc(Cl)c2)c2ccccc12,119
20,COc1ccc(Cl)cc1N1C(=O)/C(=C\N(C)C)c2ccccc21,149
21,COc1ccc(N2C(=O)/C(=C\N(C)C)c3ccccc32)cc1Cl,244
